Measurements: ChEMBL document CHEMBL3813629, “Antistaphylococcal Prenylated Acylphoroglucinol and Xanthones from Kielmeyera variabilis” (2016)
Values after ≈ are worked out from the molar mass of the structure shown. Active and inactive are the calls of the source.

Columns and labels:
[1] = tested on: Staphylococcus aureus; test: Antibacterial activity against […] Staphylococcus aureus EMRSA-16 after 18 hrs by MTT assay; format: functional
In short: (§1)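 Strains grown on nutrient agar 24 h at 37 °C; inoculum 1 × 10⁶ cfu/mL in normal saline, set against 0.5 McFarland standard. Samples dissolved in DMSO, diluted in cation-adjusted Mueller-Hinton broth (Ca²⁺ 20 mg/L, Mg²⁺ 10 mg/L), starting 1024 mg/L, twofold serial broth microdilution; 37 °C, 18 h; MTT added, 20 min; MIC = lowest concentration without yellow-to-blue change.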

[2] = tested on: Staphylococcus aureus; test: Antibacterial activity against […] Staphylococcus aureus XU212 expressing TetK efflux pump after 18 hrs by MTT assay; format: functional; in short: as §1
[3] = tested on: Staphylococcus aureus; test: Antibacterial activity against MsrA macrolide-resistant Staphylococcus aureus RN4220 after 18 hrs by MTT assay; format: functional; in short: as §1
[4] = tested on: Staphylococcus aureus; test: Antibacterial activity against […] Staphylococcus aureus EMRSA-15 after 18 hrs by MTT assay; format: functional; in short: as §1
[5] = tested on: Staphylococcus aureus; test: Antibacterial activity against […] Staphylococcus aureus ATCC 25923 after 18 hrs by MTT assay; format: functional; in short: as §1
[6] = tested on: Staphylococcus aureus; test: Antibacterial activity against […] Staphylococcus aureus SA1199B over expressing NorA MDR efflux pump after 18 hrs by MTT assay; format: functional; in short: as §1
[7] = tested on: Staphylococcus aureus; test: […] activity against […] Staphylococcus aureus SA1199B over expressing NorA MDR efflux pump assessed as growth inhibition after 24 hrs using cell cultures pre-treated with compound for 24 hrs; format: functional, organism-based
In short: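 MIC-plate wells from SA-1199B showing no growth sampled (10 μL) onto drug-free Mueller-Hinton agar, incubated 24 h; growth of colonies scored; bactericidal end point defined as ≥99.9% reduction versus starting inoculum. MBC plates themselves incubated 24 h at 37 °C before transfer.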

Compound | MIC [1] | MIC [2] | MIC [3] | MIC [4] | MIC [5] | MIC [6] | MIC ([1]; EMRSA-16, 18 h) [µg/mL] | MIC ([2]; XU212, 18 h) [µg/mL] | MIC ([3]; RN4220, 18 h) [µg/mL] | MIC ([4]; EMRSA-15, 18 h) [µg/mL] | MIC ([5]; ATCC 25923, 18 h) [µg/mL] | growth inhibition (GI) [7]
CC(C)[C@H](C)CC[C@@H](C)[C@H]1CC[C@H]2[C@@H]3CC=C4C[C@@H](O)CC[C@]4(C)[C@H]3CC[C@]12C | inactive | inactive | inactive | inactive | inactive | inactive | – | – | – | – | – | –
CCn1cc(C(=O)O)c(=O)c2cc(F)c(N3CCNCC3)cc21 [NORFLOXACIN] | – | – | – | – | – | 32 µg/mL (≈ 100 µM) | 128 (≈ 401 µM) | 8 (≈ 25.1 µM) | 0.5 (≈ 1.57 µM) | 0.5 (≈ 1.57 µM) | 0.5 (≈ 1.57 µM) | –
CC[C@H](CC[C@@H](C)[C@H]1CC[C@H]2[C@@H]3CC=C4C[C@@H](O)CC[C@]4(C)[C@H]3CC[C@]12C)C(C)C | inactive | inactive | inactive | inactive | inactive | inactive | – | – | – | – | – | –
COc1cc2c(=O)c3ccccc3oc2c(O)c1OC | – | – | – | – | – | 64 µg/mL (≈ 235 µM) | 64 (≈ 235 µM) | 128 (≈ 470 µM) | > 512 | > 512 | 128 (≈ 470 µM) | –
COc1cc2c(=O)c3ccccc3oc2cc1O | – | – | – | – | – | 64 µg/mL (≈ 264 µM) | 32 (≈ 132 µM) | 64 (≈ 264 µM) | 64 (≈ 264 µM) | 64 (≈ 264 µM) | 64 (≈ 264 µM) | –
CC[C@H](/C=C/[C@@H](C)[C@H]1CC[C@H]2[C@@H]3CC=C4C[C@@H](O)CC[C@]4(C)[C@H]3CC[C@]12C)C(C)C | inactive | inactive | inactive | inactive | inactive | inactive | – | – | – | – | – | –
COc1c(O)ccc2oc3ccccc3c(=O)c12 | – | – | – | – | – | 64 µg/mL (≈ 264 µM) | 32 (≈ 132 µM) | 128 (≈ 528 µM) | 64 (≈ 264 µM) | 64 (≈ 264 µM) | 64 (≈ 264 µM) | –
COc1cc([C@@H]2Oc3c(OC)cc4c(=O)c5ccccc5oc4c3O[C@H]2CO)ccc1O | – | – | – | – | – | > 512 µg/mL | > 512 | > 512 | > 512 | > 512 | > 512 | –
CCCCC(C(=O)OC)[C@]12C(=O)[C@](CC=C(C)C)(C[C@H](CC=C(C)C)C1(C)C)C(=O)C(C(=O)CCC)=C2O (some centres not stated) | – | – | – | – | – | 2 µg/mL (≈ 3.78 µM) | 0.5 (≈ 0.946 µM) | 0.25 (≈ 0.473 µM) | 0.25 (≈ 0.473 µM) | 1 (≈ 1.89 µM) | 1 (≈ 1.89 µM) | Active
COc1cc(OC)c2c(=O)c3cccc(O)c3oc2c1 | – | – | – | – | – | 64 µg/mL (≈ 235 µM) | 64 (≈ 235 µM) | > 512 | > 512 | > 512 | 128 (≈ 470 µM) | –
COc1cc2c(=O)c3ccccc3oc2c(O)c1O | – | – | – | – | – | 32 µg/mL (≈ 124 µM) | 16 (≈ 62 µM) | 16 (≈ 62 µM) | 32 (≈ 124 µM) | 64 (≈ 248 µM) | 64 (≈ 248 µM) | –
